Measured values: ChEMBL document CHEMBL4368872, “Synthesis and anticonvulsant activity of phenoxyacetyl derivatives of amines, including aminoalkanols and amino acids” (Medchemcomm, 2018)
Calls of active or inactive are those of the source. The rule behind the calls is not given here.

Columns and labels:
[1] = test system: Mus musculus; test: Anticonvulsant activity in CF-1 mouse model of maximal electroshock-induced seizure assessed as suppression of tonic hind limb extension at 100 mg/kg, ip measured at 0.25 hrs post dose; type: functional, organism-based
Method in brief: (§1)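 Mice dosed i.p. and given maximal electroshock at 50 mA. Read-out is protection, reported as number protected / number tested at 0.25, 0.5, 1 and 4 h after dosing.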

[2] = test system: Mus musculus; test: Anticonvulsant activity in CF-1 mouse model of maximal electroshock-induced seizure assessed as suppression of tonic hind limb extension at 30 mg/kg, ip measured at 0.5 hrs post dose; type: functional, organism-based; method in brief: as §1
[3] = test system: Mus musculus; test: Anticonvulsant activity in CF-1 mouse model of maximal electroshock-induced seizure assessed as suppression of tonic hind limb extension at 100 mg/kg, ip measured at 0.5 hrs post dose; type: functional, organism-based; method in brief: as §1
[4] = test system: Mus musculus; test: Anticonvulsant activity in CF-1 mouse model of maximal electroshock-induced seizure assessed as suppression of tonic hind limb extension at 300 mg/kg, ip measured at 0.5 hrs post dose; type: functional, organism-based; method in brief: as §1
[5] = test system: Mus musculus; test: Anticonvulsant activity in CF-1 mouse model of maximal electroshock-induced seizure assessed as suppression of tonic hind limb extension at 100 mg/kg, ip measured at 1 hr post dose; type: functional, organism-based; method in brief: as §1
[6] = test system: Mus musculus; test: Anticonvulsant activity in CF-1 mouse model of maximal electroshock-induced seizure assessed as suppression of tonic hind limb extension at 30 mg/kg, ip measured at 4 hrs post dose; type: functional, organism-based; method in brief: as §1
[7] = test system: Mus musculus; test: Anticonvulsant activity in CF-1 mouse model of maximal electroshock-induced seizure assessed as suppression of tonic hind limb extension at 100 mg/kg, ip measured at 4 hrs post dose; type: functional, organism-based; method in brief: as §1
[8] = test system: Mus musculus; test: Anticonvulsant activity in CF-1 mouse model of maximal electroshock-induced seizure assessed as suppression of tonic hind limb extension at 300 mg/kg, ip measured at 4 hrs post dose; type: functional, organism-based; method in brief: as §1
[9] = test system: Mus musculus; test: Anticonvulsant activity in CF-1 mouse model of subcutaneous pentylenetetrazole-induced seizure assessed as reduction in convulsions at 30 mg/kg, ip measured at 0.5 hrs post dose; type: functional, organism-based
Method in brief: (§2)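 Mice dosed i.p., then given pentylenetetrazole 85 mg/kg in 0.9% NaCl s.c. into the posterior midline of the neck. Seizures watched for at least 30 min. Scored as protected / tested at 0.5 and 4 h.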

[10] = test system: Mus musculus; test: Anticonvulsant activity in CF-1 mouse model of subcutaneous pentylenetetrazole-induced seizure assessed as reduction in convulsions at 100 mg/kg, ip measured at 0.5 hrs post dose; type: functional, organism-based; method in brief: as §2
[11] = test system: Mus musculus; test: Anticonvulsant activity in CF-1 mouse model of subcutaneous pentylenetetrazole-induced seizure assessed as reduction in convulsions at 300 mg/kg, ip measured at 0.5 hrs post dose; type: functional, organism-based; method in brief: as §2
[12] = test system: Mus musculus; test: Anticonvulsant activity in CF-1 mouse model of subcutaneous pentylenetetrazole-induced seizure assessed as reduction in convulsions at 30 mg/kg, ip measured at 4 hrs post dose; type: functional, organism-based; method in brief: as §2
[13] = test system: Mus musculus; test: Anticonvulsant activity in CF-1 mouse model of subcutaneous pentylenetetrazole-induced seizure assessed as reduction in convulsions at 100 mg/kg, ip measured at 4 hrs post dose; type: functional, organism-based; method in brief: as §2
[14] = test system: Mus musculus; test: Anticonvulsant activity in CF-1 mouse model of subcutaneous pentylenetetrazole-induced seizure assessed as reduction in convulsions at 300 mg/kg, ip measured at 4 hrs post dose; type: functional, organism-based; method in brief: as §2
[15] = Neurotoxicity in CF-1 mouse at 100 mg/kg, ip measured after 0.25 hrs by rotarod test; type: toxicity, organism-based; conditions: in vivo
Method in brief: (§3)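 Mice dosed i.p. were placed on a 1 in. knurled rod turning at 6 rpm. Toxicity was scored as failure to keep balance for at least 1 min, i.e. falling off three or more times. Results are reported as animals showing toxicity / animals tested at each time point.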

[16] = Neurotoxicity in CF-1 mouse at 30 mg/kg, ip measured after 0.5 hrs by rotarod test; type: toxicity, organism-based; conditions: in vivo; method in brief: as §3
[17] = Neurotoxicity in CF-1 mouse at 100 mg/kg, ip measured after 1 hr by rotarod test; type: toxicity, organism-based; conditions: in vivo; method in brief: as §3
[18] = Neurotoxicity in CF-1 mouse at 30 mg/kg, ip measured after 4 hrs by rotarod test; type: toxicity, organism-based; conditions: in vivo; method in brief: as §3
[19] = Neurotoxicity in CF-1 mouse at 100 mg/kg, ip measured after 4 hrs by rotarod test; type: toxicity, organism-based; conditions: in vivo; method in brief: as §3
[20] = Neurotoxicity in CF-1 mouse at 300 mg/kg, ip measured after 4 hrs by rotarod test; type: toxicity, organism-based; conditions: in vivo; method in brief: as §3
[21] = Neurotoxicity in CF-1 mouse at 100 mg/kg, ip measured after 0.5 hrs by rotarod test; type: toxicity, organism-based; conditions: in vivo; method in brief: as §3
[22] = Neurotoxicity in CF-1 mouse at 300 mg/kg, ip measured after 0.5 hrs by rotarod test; type: toxicity, organism-based; conditions: in vivo; method in brief: as §3

| Structure (SMILES) | Activity [1] | Activity [2] | Activity [3] | Activity [4] | Activity [5] | Activity [6] | Activity [7] | Activity [8] | Activity [9] | Activity [10] | Activity [11] | Activity [12] | Activity [13] | Activity [14] | Activity [15] | Activity [16] | Activity [18] | Activity [19] | Activity [20] | Activity [21] | further results |
| --- | --- | --- | --- | --- | --- | --- | --- | --- | --- | --- | --- | --- | --- | --- | --- | --- | --- | --- | --- | --- | --- |
| CCC(CO)NC(=O)COc1c(C)cc(C)cc1C (stereo not drawn) | inactive | inactive | inactive | Active | inactive | inactive | inactive | inactive | inactive | inactive | inactive | inactive | inactive | inactive | Non-Toxic | Non-Toxic | Non-Toxic | Non-Toxic | Non-Toxic | – | Activity [17]: Non-Toxic |
| CCC(NC(=O)COc1c(C)cc(C)cc1C)C(N)=O (stereo not drawn) | inactive | inactive | inactive | Active | inactive | inactive | inactive | inactive | inactive | inactive | inactive | inactive | inactive | inactive | Non-Toxic | Non-Toxic | Non-Toxic | Non-Toxic | Non-Toxic | Non-Toxic | Activity [17]: Non-Toxic |
| Cc1cccc(C)c1OCC(=O)N[C@H](C)C(N)=O | inactive | inactive | inactive | Active | inactive | inactive | inactive | inactive | inactive | inactive | inactive | – | inactive | inactive | Non-Toxic | Non-Toxic | Non-Toxic | Non-Toxic | Non-Toxic | – | – |
| Cc1cccc(C)c1OCC(=O)N[C@@H](C)CO | – | inactive | inactive | Active | – | inactive | inactive | Active | inactive | inactive | inactive | inactive | inactive | inactive | – | – | Non-Toxic | – | – | – | – |
| Cc1cccc(C)c1OCC(=O)N[C@@H](C)C(=O)O | – | inactive | inactive | inactive | – | inactive | inactive | inactive | inactive | inactive | inactive | inactive | inactive | inactive | – | Non-Toxic | Non-Toxic | Non-Toxic | Non-Toxic | Non-Toxic | Activity [22]: Non-Toxic |
| Cc1cccc(C)c1OCC(=O)NC(C)C(=O)O (stereo not drawn) | – | inactive | inactive | inactive | – | inactive | inactive | inactive | inactive | inactive | inactive | inactive | inactive | inactive | – | Non-Toxic | Non-Toxic | Non-Toxic | Non-Toxic | Non-Toxic | Activity [22]: Non-Toxic |
| Cc1cc(C)c(OCC(=O)NCC(O)c2ccccc2)c(C)c1 (stereo not drawn) | – | inactive | inactive | inactive | – | inactive | inactive | inactive | inactive | inactive | inactive | inactive | inactive | inactive | – | Non-Toxic | Non-Toxic | Non-Toxic | Non-Toxic | Non-Toxic | Activity [22]: Toxic |
| Cc1cccc(C)c1OCC(=O)NCCc1ccccc1 | – | inactive | inactive | inactive | – | inactive | inactive | inactive | inactive | inactive | inactive | inactive | inactive | inactive | – | Non-Toxic | Non-Toxic | Non-Toxic | Non-Toxic | Non-Toxic | – |
